Source: ChEMBL document CHEMBL1148762, “Lysosome and HER3 (ErbB3) selective anticancer agent kahalalide F: semisynthetic modifications and antifungal lead-exploration studies” (J Med Chem, 2007)
≈ marks a conversion by molar mass, not a printed value. Calls of active or inactive are those of the source. No cut-off for these calls is given here.

Experiments:
NCI-H322M = assay: Cytotoxicity against human NCI-H322M cells; type: functional
Method in brief: (§1)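 NCI Developmental Therapeutics Program cell panel. GI50 is the concentration that reduces growth of treated cells to half that of untreated controls. TGI is the concentration that completely halts growth.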

Fusarium proliferatum [1] = assay: Antimicrobial activity against Fusarium proliferatum at 30 uM after 48 hrs by microtiter assay; type: functional
Method in brief: (§2)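 96-well microdilution broth assay with conidia (3 × 10^5 conidia/mL, harvested from 7-day PDA cultures and filtered) against F. oxysporum, F. proliferatum and F. solani at 0.3, 3 and 30 µM. Plates were held at 24 ± 1 °C under a 12 h photoperiod. Growth was read at 620 nm at 24, 48 and 72 h and reported as percent inhibition from mean absorbance with standard error.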

Staphylococcus aureus = assay: Antimicrobial activity against methicillin-resistant Staphylococcus aureus; type: functional, organism-based
Fusarium solani [2] = assay: Antimicrobial activity against Fusarium solani at 3 uM after 72 hrs by microtiter assay; type: functional; method in brief: as §2
Fusarium solani [3] = assay: Antimicrobial activity against Fusarium solani at 0.3 uM after 72 hrs by microtiter assay; type: functional; method in brief: as §2
Fusarium proliferatum [4] = assay: Antimicrobial activity against Fusarium proliferatum at 30 uM after 72 hrs by microtiter assay; type: functional; method in brief: as §2
[5] = system: Mycobacterium intracellulare; assay: Antimicrobial activity against Mycobacterium intracellular ATCC 23068; type: functional, organism-based
Fusarium solani [6] = assay: Antimicrobial activity against Fusarium solani at 3 uM after 48 hrs by microtiter assay; type: functional; method in brief: as §2
Aspergillus fumigatus = assay: Antimicrobial activity against Aspergillus fumigatus ATCC 90906; type: functional, organism-based
Fusarium proliferatum [7] = assay: Antifungal activity against Fusarium proliferatum at 20 ug/mL after 3 days by fluorescence assay; type: functional, organism-based
Method in brief: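 Fusarium proliferatum conidia in potato dextrose broth in a tube with the coumarin (DEAC)-labelled probe at 20 µg/mL, held at 24 ± 1 °C. Hyphae and mycelia were viewed at 4, 8, 16, 24, 48 and 72 h by light and epifluorescence microscopy at 400× and 1000×. Conidia were first checked for autofluorescence.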

Fusarium oxysporum [8] = assay: Antimicrobial activity against Fusarium oxysporum at 30 uM after 72 hrs by microtiter assay; type: functional; method in brief: as §2
Fusarium oxysporum [9] = assay: Fungicidal activity against Fusarium oxysporum at 30 uM after 72 hrs by microtiter plate assay; type: functional, organism-based
Method in brief: (§3)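 After 72 h of microtiter broth exposure at 30 µM, 20 µL from each well was plated onto compound-free potato dextrose agar and incubated 3 days at 28 °C. No regrowth was scored fungicidal; regrowth was scored fungistatic.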

Fusarium solani [10] = assay: Fungicidal activity against Fusarium solani at 30 uM after 72 hrs by microtiter assay; type: functional, organism-based; method in brief: as §3
SK-OV-3 = assay: Cytotoxicity against human SK-OV3 cells; type: functional; method in brief: as §1
KM12 = assay: Cytotoxicity against human KM12 cells; type: functional; method in brief: as §1
SNB-75 = assay: Cytotoxicity against human SNB75 cells; type: functional; method in brief: as §1
Fusarium oxysporum [11] = assay: Antimicrobial activity against Fusarium oxysporum at 3 uM after 72 hrs by microtiter assay; type: functional; method in brief: as §2
PC-3 = assay: Cytotoxicity against human PC3 cells; type: functional; method in brief: as §1
Hs-578T = assay: Cytotoxicity against human HS578T cells; type: functional; method in brief: as §1
[12] = system: Mycobacterium tuberculosis; assay: Antibacterial activity against Mycobacterium tuberculosis H37Rv at 16 ug/mL by micro plate alamar blue assay; type: functional
Method in brief: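 M. tuberculosis H37Rv ATCC 27294 grown in BACTEC 12B medium; microplate Alamar blue assay (MABA). Primary screen at a single concentration of 16 µg/mL, read as percent inhibition.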

HT-29 = assay: Cytotoxicity against human HT29 cells; type: functional; method in brief: as §1
HCC 2998 = assay: Cytotoxicity against human HCC2998 cells; type: functional; method in brief: as §1
Escherichia coli = assay: Antimicrobial activity against Escherichia coli; type: functional, organism-based
Fusarium proliferatum [13] = assay: Antimicrobial activity against Fusarium proliferatum at 3 uM after 48 hrs by microtiter assay; type: functional; method in brief: as §2
Fusarium proliferatum [14] = assay: Antimicrobial activity against Fusarium proliferatum at 0.3 uM after 72 hrs by microtiter assay; type: functional; method in brief: as §2
Fusarium solani [15] = assay: Antimicrobial activity against Fusarium solani at 0.3 uM after 48 hrs by microtiter assay; type: functional; method in brief: as §2
A549 = assay: Cytotoxicity against human A549 cells; type: functional; method in brief: as §1
Fusarium oxysporum [16] = assay: Antimicrobial activity against Fusarium oxysporum at 3 uM after 48 hrs by microtiter assay; type: functional; method in brief: as §2
RPMI-8226 = assay: Cytotoxicity against human RPMI8226 cells; type: functional; method in brief: as §1
UACC-257 = assay: Cytotoxicity against human UACC257 cells; type: functional; method in brief: as §1
Candida albicans = assay: Antimicrobial activity against Candida albicans ATCC 90028; type: functional, organism-based
Fusarium oxysporum [17] = assay: Antimicrobial activity against Fusarium oxysporum at 0.3 uM after 48 hrs by microtiter assay; type: functional; method in brief: as §2
Leishmania donovani = assay: Antiparasitic activity against Leishmania donovani; type: functional, organism-based
Fusarium oxysporum [18] = assay: Antimicrobial activity against Fusarium oxysporum at 0.3 uM after 72 hrs by microtiter assay; type: functional; method in brief: as §2
Fusarium solani [19] = assay: Antimicrobial activity against Fusarium solani at 30 uM after 72 hrs by microtiter assay; type: functional; method in brief: as §2
Fusarium proliferatum [20] = assay: Antimicrobial activity against Fusarium proliferatum at 3 uM after 72 hrs by microtiter assay; type: functional; method in brief: as §2
[21] = system: Mycobacterium tuberculosis; assay: Antibacterial activity against Mycobacterium tuberculosis H37Rv by micro plate alamar blue assay; type: functional
HCT-15 = assay: Cytotoxicity against human HCT15 cells; type: functional; method in brief: as §1
Fusarium oxysporum [22] = assay: Antimicrobial activity against Fusarium oxysporum at 30 uM after 48 hrs by microtiter assay; type: functional; method in brief: as §2
Fusarium proliferatum [23] = assay: Antimicrobial activity against Fusarium proliferatum at 0.3 uM after 48 hrs by microtiter assay; type: functional; method in brief: as §2
Cryptococcus neoformans = assay: Antimicrobial activity against Cryptococcus neoformans ATCC 90113; type: functional, organism-based
Fusarium proliferatum [24] = assay: Fungicidal activity against Fusarium proliferatum at 30 uM after 72 hrs by microtiter plate assay; type: functional, organism-based; method in brief: as §3
Fusarium solani [25] = assay: Antimicrobial activity against Fusarium solani at 30 uM after 48 hrs by microtiter assay; type: functional; method in brief: as §2
ACHN = assay: Cytotoxicity against human ACHN cells; type: functional; method in brief: as §1
Fusarium solani [26] = assay: Fungistatic activity against Fusarium solani at 30 uM after 72 hrs by microtiter plate assay; type: functional, organism-based
Method in brief: (§4)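 Conidia come from 7-day potato dextrose agar cultures, filtered and set photometrically (625 nm) to 3 × 10^5 conidia/mL. They are exposed to compound at 30 µM in 96-well microdilution broth at 24 ± 1 °C under a 12 h photoperiod. After 72 h, 20 µL per well is subcultured on drug-free potato dextrose agar at 28 °C for 3 days. No regrowth is scored fungicidal; regrowth is scored fungistatic.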

Fusarium oxysporum [27] = assay: Fungistatic activity against Fusarium oxysporum at 30 uM after 72 hrs by microtiter plate assay; type: functional, organism-based; method in brief: as §4
Fusarium proliferatum [28] = assay: Fungistatic activity against Fusarium proliferatum at 30 uM after 72 hrs by microtiter plate assay; type: functional, organism-based; method in brief: as §4

**Q.** What does the source list for `C/C=C1\NC(=O)[C@H](Cc2ccccc2)NC(=O)[C@@H](C(C)C)NC(=O)[C@@H]([C@H](C)CC)NC(=O)[C@H](NC(=O)[C@H](NC(=O)[C@H](CCCN)NC(=O)[C@H]2CCCN2C(=O)[C@H](NC(=O)[C@@H](NC(=O)[C@@H](NC(=O)[C@H](NC(=O)CCCC(C)C)C(C)C)[C@@H](C)O)C(C)C)C(C)C)[C@H](C)CC)[C@H](C)OC(=O)[C@H](C(C)C)NC1=O` [KAHALALIDE F]?
**A.** GI50 (NCI-H322M): 191 nM; TGI (NCI-H322M): 372 nM; inhibition at 30 µM (Fusarium proliferatum [1]): 99.8%; Activity (Staphylococcus aureus): inactive; inhibition at 3 µM (Fusarium solani [2]): 0%; inhibition at 0.3 µM (Fusarium solani [3]): 0%; inhibition at 30 µM (Fusarium proliferatum [4]): 100%; IC50 [5]: > 20000 nM; MBC [5]: > 20 µM; MIC [5]: > 20 µM; inhibition at 3 µM (Fusarium solani [6]): 9.9%; IC50 (Aspergillus fumigatus): 3210 nM; MFC (Aspergillus fumigatus): 20 µM (≈ 29.6 µg/mL); MIC (Aspergillus fumigatus): 10 µM (≈ 14.8 µg/mL); Activity (Fusarium proliferatum [7]): Active; inhibition at 30 µM (Fusarium oxysporum [8]): 99.6%; Activity (Fusarium oxysporum [9]): Active; Activity (Fusarium solani [10]): Active; GI50 (SK-OV-3): 191 nM; TGI (SK-OV-3): 355 nM; GI50 (KM12): 182 nM; TGI (KM12): 363 nM; GI50 (SNB-75): 224 nM; TGI (SNB-75): 1900 nM; inhibition at 3 µM (Fusarium oxysporum [11]): 0%; GI50 (PC-3): 170 nM; TGI (PC-3): 324 nM; GI50 (Hs-578T): 162 nM; TGI (Hs-578T): 479 nM; inhibition at 16 µg/mL [12]: 67%; GI50 (HT-29): 162 nM; TGI (HT-29): 316 nM; GI50 (HCC 2998): 288 nM; TGI (HCC 2998): 616 nM; Activity (Escherichia coli): inactive; inhibition at 3 µM (Fusarium proliferatum [13]): 0%; inhibition at 0.3 µM (Fusarium proliferatum [14]): 0%; inhibition at 0.3 µM (Fusarium solani [15]): 0%; GI50 (A549): 135 nM; TGI (A549): 302 nM; inhibition at 3 µM (Fusarium oxysporum [16]): 0%; GI50 (RPMI-8226): 1740 nM; TGI (RPMI-8226): 6920 nM; GI50 (UACC-257): 1020 nM; TGI (UACC-257): 2820 nM; IC50 (Candida albicans): 3020 nM; MFC (Candida albicans): 20 µM (≈ 29.6 µg/mL); MIC (Candida albicans): 10 µM (≈ 14.8 µg/mL); inhibition at 0.3 µM (Fusarium oxysporum [17]): 0%; IC50 (Leishmania donovani): 17 µg/mL (≈ 11.5 µM); IC90 (Leishmania donovani): 34 µg/mL (≈ 23 µM); inhibition at 0.3 µM (Fusarium oxysporum [18]): 0%; inhibition at 30 µM (Fusarium solani [19]): 99.9%; inhibition at 3 µM (Fusarium proliferatum [20]): 0%; MIC [21]: > 16 µg/mL; GI50 (HCT-15): 269 nM; TGI (HCT-15): 741 nM; inhibition at 30 µM (Fusarium oxysporum [22]): 100%; inhibition at 0.3 µM (Fusarium proliferatum [23]): 0%; IC50 (Cryptococcus neoformans): 1530 nM; MFC (Cryptococcus neoformans): 5 µM (≈ 7.39 µg/mL); MIC (Cryptococcus neoformans): 5 µM (≈ 7.39 µg/mL); Activity (Fusarium proliferatum [24]): Active; inhibition at 30 µM (Fusarium solani [25]): 98.9%; GI50 (ACHN): 1660 nM; TGI (ACHN): 3240 nM

**Q.** How did the Activity (Fusarium proliferatum [7]) turn out when `C/C=C1\NC(=O)[C@H](Cc2ccccc2)NC(=O)[C@@H](C(C)C)NC(=O)[C@@H]([C@@H](C)CC)NC(=O)[C@H](NC(=O)[C@H](NC(=O)[C@H](CCCNC(=O)c2cc3ccc(N(CC)CC)cc3oc2=O)NC(=O)[C@H]2CCCN2C(=O)[C@@H](NC(=O)[C@H](NC(=O)[C@H](NC(=O)[C@@H](NC(=O)CCCC(C)C)C(C)C)[C@H](C)O)C(C)C)C(C)C)[C@@H](C)CC)[C@@H](C)OC(=O)[C@H](C(C)C)NC1=O` was run?
**A.** inactive

**Q.** What about the Activity (Fusarium oxysporum [9]) of the same molecule?
**A.** inactive

**Q.** And the Activity (Fusarium solani [10])?
**A.** inactive

**Q.** What about the Activity (Fusarium proliferatum [24]) of the same molecule?
**A.** inactive

**Q.** Which results are given for `CO/C=C(/C(=O)OC)c1ccccc1Oc1cc(Oc2ccccc2C#N)ncn1` [AZOXYSTROBIN]?
**A.** Activity (Fusarium solani [26]): Active; inhibition at 30 µM (Fusarium proliferatum [1]): 53%; inhibition at 3 µM (Fusarium solani [2]): 15%; inhibition at 0.3 µM (Fusarium solani [3]): 11.7%; Activity (Fusarium oxysporum [27]): Active; Activity (Fusarium proliferatum [28]): Active; inhibition at 30 µM (Fusarium proliferatum [4]): 40.7%; inhibition at 3 µM (Fusarium solani [6]): 25.3%; inhibition at 30 µM (Fusarium oxysporum [8]): 32.9%; inhibition at 3 µM (Fusarium oxysporum [11]): 7.1%; inhibition at 3 µM (Fusarium proliferatum [13]): 21.7%; inhibition at 0.3 µM (Fusarium proliferatum [14]): 0%; inhibition at 0.3 µM (Fusarium solani [15]): 16.6%; inhibition at 3 µM (Fusarium oxysporum [16]): 32.3%; inhibition at 0.3 µM (Fusarium oxysporum [17]): 22.7%; inhibition at 0.3 µM (Fusarium oxysporum [18]): 15.3%; inhibition at 30 µM (Fusarium solani [19]): 51.7%; inhibition at 3 µM (Fusarium proliferatum [20]): 14.8%; inhibition at 30 µM (Fusarium oxysporum [22]): 77.2%; inhibition at 0.3 µM (Fusarium proliferatum [23]): 0%; inhibition at 30 µM (Fusarium solani [25]): 62.7%
